Laboratory results as given in publication PMC8462008 (Bioorganic & medicinal chemistry, 2021).
“Also recorded” adds a separate entry of the source.

Legend:
[1] = test system: NF-κB; test: Poly I:C-induced NF-κB luciferase reporter in HEK-293 cells; type: cell-based, human; settings: 4 h post-treatment
How it was run: (§1)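 HEK-293 cells were transiently transfected with IRF-3 (Poly I:C line) or NF-κB (Poly I:C and TNF-α lines) luciferase reporter plasmids. At 15 h post-transfection, cells were stimulated by transfection with Poly I:C or by 10 ng/ml TNF-α and treated with test compound. Luciferase activity was read at 4 h post-treatment. Run at least twice; means ± SE.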

[2] = test system: RSV-induced cytokines/chemokines; test: RSV-induced cytokine/chemokine induction in SAECs; type: cell-based, human; settings: 10 μM, 4 h posttreatment, RSV MOI 5, SAECs supernatant
How it was run: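 Primary human small airway epithelial cells from normal distal lung were infected with RSV long strain at MOI 5. Virus was removed at 2 h and cells were treated with 10 μM test compound. Supernatants were collected at 4 h post-treatment and assayed with a multiplex human cytokine/chemokine bead kit (Bio-Plex) per kit instructions. Run at least twice; means ± SE.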

[3] = test system: NF-κB; test: TNF-α-induced NF-κB luciferase reporter in HEK-293 cells; type: cell-based, human; settings: 10 ng/ml TNF-α, 4 h post-treatment
How it was run: as §1

[4] = test system: IRF3; test: IRF3 luciferase reporter assay in RSV-infected A549 cells; type: cell-based, human; settings: 10 μM
How it was run: (§2)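 A549 cells transfected in triplicate (FuGene 6) with luciferase plasmids carrying NF-κB binding sites (NF-κB-Luc) or the IRF-3 site (PRDIII-I-Luc, IRF-3-Luc). At 20 h post-transfection, cells were infected with RSV long strain, either MOI 1 with 2 h adsorption then virus removed and 10 μM test compound for 15 h, or MOI 5 with 4 h treatment. Cells were lysed for luciferase. Run at least twice; means ± SE.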

[5] = test system: RSV; test: RSV genome copies in infected A549 cells by RT-qPCR; type: cell-based, respiratory syncytial virus (RSV long strain); settings: 10 μM, RSV MOI 1, A549
How it was run: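 RSV long strain was grown in HEp-2 cells at 37 °C and purified on a sucrose gradient. A549 cells were infected at MOI 1, then treated with 10 μM test compound for 6, 15 or 24 h. Intracellular RSV genome copies were quantified by RT-qPCR at each time point after treatment.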

[6] = test system: IRF-3; test: Poly I:C-activated IRF-3 luciferase reporter in HEK-293 cells; type: cell-based, human; settings: 4 h post-treatment
How it was run: as §1

[7] = test system: NF-κB; test: NF-κB luciferase reporter assay in RSV-infected A549 cells; type: cell-based, human; settings: 10 μM
How it was run: as §2

[8] = test system: RSV viral proteins (P, M, N, F); test: RSV viral protein expression in A549 cells by western blot; type: cell-based, respiratory syncytial virus (RSV long strain); settings: 10 μM; for RSV protein expression: 4 h, RSV MOI 5, A549, versus control cells; for expression of viral P, M, N and F proteins: 15 h posttreatment, RSV MOI 1, A549
How it was run: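 A549 cells were infected with RSV long strain, either MOI 1 then 10 μM test compound for 15 h, or MOI 5 then 10 μM for 4 h. Total lysates were resolved by SDS-PAGE and transferred to PVDF. Membranes were blocked in 5% milk/TBS-Tween 20 and probed with biotin-conjugated polyclonal goat anti-RSV or anti-F antibody; β-actin was the loading control.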

[9] = test system: IRF3; test: RSV-induced IRF3 phosphorylation and nuclear translocation in A549 cells; type: cell-based, human; settings: 10 μM; for IRF-3 total protein level in the cell: cell lysates at 4 h or 15 h of infection
How it was run: (§3)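 A549 cells, mock or RSV-infected, were treated with 10 μM test compound, either MOI 5 for 4 h or MOI 1 for 15 h. Nuclear extracts were blotted for IRF-3, phospho-IRF3 Ser396, p65, and phospho-p65 Ser276 and Ser536. Total IRF-3 and p65 were measured in whole-cell lysates at 4 h and 15 h. Blots used SDS-PAGE, PVDF and 5% milk block; β-actin was the loading control.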

[10] = test system: p65; test: RSV-induced p65 phosphorylation and nuclear translocation in A549 cells; type: cell-based, human; settings: 10 μM; for p65 total protein level in the cell: cell lysates at 4 h or 15 h of infection
How it was run: as §3

[11] = test system: A549 cells; test: LDH release cytotoxicity assay; type: cell-based, human; settings: 10 μM, 15 h
How it was run: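 A549 cells were seeded at 1.5 × 10^4 cells/well for 24 h. The whole medium was then replaced with fresh medium containing 10 μM test compound and 2% FBS; DMSO served as vehicle control. At 15 h, cells were harvested for luminescent LDH-release assay (LDH-Glo kit). Three biological replicates.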

[12] = 4 h posttreatment, RSV MOI 5, A549
[13] = 15 h posttreatment, RSV MOI 1, A549
[14] = 4 h posttreatment, RSV MOI 5, nuclear extracts
[15] = 15 h posttreatment, RSV MOI 1, nuclear extracts

| SMILES | RSV-induced IL-6 [2] | RSV-induced TNF-α [2] | RSV-induced IRF3 activation (luciferase reporter) [4, 12] | RSV-induced IRF3 activation (luciferase reporter) [4, 13] | viral genome copies ([5]; 15 h posttreatment) | viral genome copies ([5]; 24 h posttreatment) | RSV-induced NF-κB activation (luciferase reporter) [7, 12] | RSV-induced NF-κB activation (luciferase reporter) [7, 13] | RSV-induced MIP-1α [2] | also measured |
| --- | --- | --- | --- | --- | --- | --- | --- | --- | --- | --- |
| CC1(Nc2ccc(NC(=O)c3cc(Cl)ccc3O)c(Cl)c2)CCCCC1 [Compound 15, 5-Chloro-N-(2-chloro-4-((1-methylcyclohexyl)amino)phenyl)-2-hydroxybenzamide] | could inhibit | able to inhibit | significantly inhibited | suppressed | significantly decreased | significantly decreased | significantly inhibited | no effect; also recorded: failed to inhibit | – | Poly I:C-induced NF-κB activation (luciferase reporter) [1]: only impacted by compound 22, not 15; RSV-induced MIP-1β [2]: capable to inhibit; RSV-induced cytokines/chemokines (all tested immune mediators) [2]: inhibited the induction of all tested immune mediators; TNF-α-activated NF-κB (luciferase reporter) [3]: not impacted; Poly I:C-activated IRF-3 (luciferase reporter) [6]: suppressed; RSV protein expression [8]: comparable; expression of viral P, M, N and F proteins [8]: decreased; nuclear translocation of IRF3 ([9]; 4 h posttreatment, RSV MOI 5): significantly decreased; RSV-induced IRF3 phosphorylation at Ser396 [9, 14]: significantly decreased; nuclear translocation of IRF3 ([9]; 15 h posttreatment, RSV MOI 1): significantly decreased; RSV-induced IRF3 phosphorylation at Ser396 [9, 15]: significantly decreased; IRF-3 total protein level in the cell [9]: undetectable or minimal impact; RSV-induced p65 Ser276 phosphorylation ([10]; 4 h posttreatment, RSV MOI 5): not affected; RSV-induced p65 Ser536 phosphorylation ([10]; 4 h posttreatment, RSV MOI 5): suppressed; nuclear translocation of p65 ([10]; 4 h posttreatment, RSV MOI 5): suppressed; RSV-induced p65 Ser276 phosphorylation ([10]; 15 h posttreatment, RSV MOI 1): no effect; RSV-induced p65 Ser536 phosphorylation ([10]; 15 h posttreatment, RSV MOI 1): impaired; nuclear translocation of p65 ([10]; 15 h posttreatment, RSV MOI 1): decreased; p65 total protein level in the cell [10]: undetectable or minimal impact |
| O=C(Nc1ccc(N2CCOCC2)cc1Cl)c1cc(Cl)ccc1O [Compound 28, 5-Chloro-N-(2-chloro-4-morpholinophenyl)-2-hydroxybenzamide] | no suppression | no suppression | significantly inhibited | dramatically suppressed | – | – | significantly inhibited | dramatically suppressed | no suppression | – |
| CCCN(CCC)c1ccc(NC(=O)c2cc(Cl)ccc2O)c(Cl)c1 [Compound 26] | – | able to inhibit | significantly inhibited | dramatically suppressed | – | – | significantly inhibited | dramatically suppressed | – | – |
| O=C(Nc1ccc(NCc2cccnc2)cc1Cl)c1cc(Cl)ccc1O [Compound 19, 5-Chloro-N-(2-chloro-4-((pyridin-3-ylmethyl)amino)phenyl)-2-hydroxybenzamide] | – | – | no suppression | no effect | – | – | no suppression | no effect | – | RSV-induced cytokines/chemokines (all tested immune mediators) [2]: did not show any inhibitory effect |
| CCCNc1ccc(NC(=O)c2cc(Cl)ccc2O)c(Cl)c1 [Compound 11] | – | – | significantly inhibited | dramatically suppressed | – | – | significantly inhibited | dramatically suppressed | – | RSV-induced MIP-1β [2]: capable to inhibit |
| O=C(Nc1ccc(NCc2ccco2)cc1Cl)c1cc(Cl)ccc1O [Compound 22, 5-Chloro-N-(2-chloro-4-((furan-2-ylmethyl)amino)phenyl)-2-hydroxybenzamide] | no suppression; also recorded: enhanced | no suppression | significantly inhibited | dramatically suppressed | significantly decreased | significantly decreased | significantly inhibited | dramatically suppressed | no suppression | Poly I:C-induced NF-κB activation (luciferase reporter) [1]: impacted; Poly I:C-activated IRF-3 (luciferase reporter) [6]: suppressed; RSV protein expression [8]: comparable; expression of viral P, M, N and F proteins [8]: decreased; nuclear translocation of IRF3 ([9]; 4 h posttreatment, RSV MOI 5): significantly decreased; RSV-induced IRF3 phosphorylation at Ser396 [9, 14]: significantly decreased; nuclear translocation of IRF3 ([9]; 15 h posttreatment, RSV MOI 1): significantly decreased; RSV-induced IRF3 phosphorylation at Ser396 [9, 15]: significantly decreased; IRF-3 total protein level in the cell [9]: undetectable or minimal impact; RSV-induced p65 Ser276 phosphorylation ([10]; 4 h posttreatment, RSV MOI 5): not affected; RSV-induced p65 Ser536 phosphorylation ([10]; 4 h posttreatment, RSV MOI 5): suppressed; nuclear translocation of p65 ([10]; 4 h posttreatment, RSV MOI 5): suppressed; RSV-induced p65 Ser276 phosphorylation ([10]; 15 h posttreatment, RSV MOI 1): robustly suppressed; RSV-induced p65 Ser536 phosphorylation ([10]; 15 h posttreatment, RSV MOI 1): robustly suppressed; nuclear translocation of p65 ([10]; 15 h posttreatment, RSV MOI 1): robustly suppressed; p65 total protein level in the cell [10]: undetectable or minimal impact |
| CS(=O)(=O)CCCn1c(Cn2c(=O)n(CC(F)(F)F)c3ccncc32)cc2cc(Cl)ccc21 [JNJ-53718678, reference compound] | – | – | – | – | did not affect | slightly decreased | – | – | – | – |
| CC(C)Nc1ccc(NC(=O)c2cc(Cl)ccc2O)c(Cl)c1 [Compound 12] | no suppression | no suppression | significantly inhibited | dramatically suppressed | – | – | significantly inhibited | dramatically suppressed | no suppression | – |
| O=C(Nc1ccc([N+](=O)[O-])cc1Cl)c1cc(Cl)ccc1O [Niclosamide] | – | – | – | – | – | – | – | – | – | cell death [11]: about 24% |
